ChEMBL document CHEMBL3352237, “Synthesis and biological evaluation of novel peptide BF2 as an antibacterial agent against clinical isolates of vancomycin-resistant enterococci” (J Med Chem, 2014)

What was measured:
Enterococcus faecalis [1] = assay: Bactericidal activity against vancomycin-resistant Enterococcus faecalis clinical isolate 5642 after 24 hrs by two-fold serial dilution method; type: functional; conditions: isolate 5642, 24 h
Enterococcus faecium [2] = assay: Bactericidal activity against vancomycin-resistant Enterococcus faecium clinical isolate 30/48 after 24 hrs by two-fold serial dilution method; type: functional; conditions: isolate 30/48, 24 h
Rattus norvegicus = assay: Toxicity in Wistar albino rat infected with Enterococcus at MIC to 3 times MIC, iv; type: organism-based; conditions: in vivo
Enterococcus faecium [3] = assay: Bactericidal activity against vancomycin-resistant Enterococcus faecium clinical isolate 6/22 after 24 hrs by two-fold serial dilution method; type: functional; conditions: isolate 6/22, 24 h
Enterococcus faecium [4] = assay: Bactericidal activity against vancomycin-resistant Enterococcus faecium clinical isolate 23/240 after 24 hrs by two-fold serial dilution method; type: functional; conditions: isolate 23/240, 24 h
[5] = Hemolytic activity against human RBC at 5 times MIC after 1 hr by spectrophotometry; type: ADME, cell-based, Erythrocyte; conditions: red blood cells, read-out: Activity
Enterococcus faecium [6] = assay: Antibacterial activity against vancomycin-resistant Enterococcus faecium clinical isolate 12875 after overnight incubation by two-fold serial dilution method; type: functional
Enterococcus faecium [7] = assay: Antibacterial activity against vancomycin-resistant Enterococcus faecium clinical isolate 17301 after overnight incubation by two-fold serial dilution method; type: functional
Enterococcus faecium [8] = assay: Antibacterial activity against vancomycin-resistant Enterococcus faecium clinical isolate 8/224 after overnight incubation by two-fold serial dilution method; type: functional
Enterococcus faecalis [9] = assay: Antibacterial activity against vancomycin-resistant Enterococcus faecalis clinical isolate 22626 after overnight incubation by two-fold serial dilution method; type: functional
Enterococcus faecium [10] = assay: Bactericidal activity against vancomycin-resistant Enterococcus faecium clinical isolate 151495 after 24 hrs by two-fold serial dilution method; type: functional; conditions: isolate 151495, 24 h
Enterococcus faecium [11] = assay: Bactericidal activity against vancomycin-resistant Enterococcus faecium clinical isolate 14643 after 24 hrs by two-fold serial dilution method; type: functional; conditions: isolate 14643, 24 h
Enterococcus faecium [12] = assay: Antibacterial activity against vancomycin-resistant Enterococcus faecium clinical isolate 16115 after overnight incubation by two-fold serial dilution method; type: functional
Enterococcus [13] = assay: Antibacterial activity against vancomycin-resistant Enterococcus ATCC 51299 after 18 to 20 hrs by checkerboard titration method in presence of vancomycin; type: functional
Enterococcus faecium [14] = assay: Antibacterial activity against vancomycin-resistant Enterococcus faecium clinical isolate 18906 after overnight incubation by two-fold serial dilution method; type: functional
Enterococcus [15] = assay: Antibacterial activity against vancomycin-resistant Enterococcus clinical isolate after 18 to 20 hrs by checkerboard titration method in presence of vancomycin; type: functional
Enterococcus faecalis [16] = assay: Antibacterial activity against vancomycin-resistant Enterococcus faecalis clinical isolate 22/203 after overnight incubation by two-fold serial dilution method; type: functional
Enterococcus faecalis [17] = assay: Antibacterial activity against vancomycin-resistant Enterococcus faecalis clinical isolate 7670 after overnight incubation by two-fold serial dilution method; type: functional
[18] = Hemolytic activity against human RBC at MIC after 1 hr by spectrophotometry; type: ADME, cell-based; conditions: erythrocyte
Enterococcus faecium [19] = assay: Bactericidal activity against vancomycin-resistant Enterococcus faecium clinical isolate 10177 after 24 hrs by two-fold serial dilution method; type: functional; conditions: isolate 10177, 24 h
Enterococcus faecium [20] = assay: Bactericidal activity against vancomycin-resistant Enterococcus faecium clinical isolate 29/203 after 24 hrs by two-fold serial dilution method; type: functional; conditions: isolate 29/203, 24 h
Enterococcus faecium [21] = assay: Antibacterial activity against vancomycin-resistant Enterococcus faecium clinical isolate 28/211 after overnight incubation by two-fold serial dilution method; type: functional
Enterococcus faecalis [22] = assay: Bactericidal activity against vancomycin-resistant Enterococcus faecalis clinical isolate 5648 after 24 hrs by two-fold serial dilution method; type: functional; conditions: isolate 5648, 24 h
Enterococcus faecium [23] = assay: Antibacterial activity against vancomycin-resistant Enterococcus faecium clinical isolate 6/22 after overnight incubation by two-fold serial dilution method; type: functional
Enterococcus faecalis [24] = assay: Bactericidal activity against vancomycin-resistant Enterococcus faecalis clinical isolate 7077 after 24 hrs by two-fold serial dilution method; type: functional; conditions: isolate 7077, 24 h
Enterococcus faecium [25] = assay: Bactericidal activity against vancomycin-resistant Enterococcus faecium clinical isolate 147969 after 24 hrs by two-fold serial dilution method; type: functional; conditions: isolate 147969, 24 h
Enterococcus faecalis [26] = assay: Bactericidal activity against vancomycin-resistant Enterococcus faecalis clinical isolate 7079 after 24 hrs by two-fold serial dilution method; type: functional; conditions: isolate 7079, 24 h
Enterococcus faecium [27] = assay: Bactericidal activity against vancomycin-resistant Enterococcus faecium clinical isolate 16115 after 24 hrs by two-fold serial dilution method; type: functional; conditions: isolate 16115, 24 h
Enterococcus faecium [28] = assay: Bactericidal activity against vancomycin-resistant Enterococcus faecium clinical isolate 12/266 after 24 hrs by two-fold serial dilution method; type: functional; conditions: isolate 12/266, 24 h
Enterococcus faecalis [29] = assay: Antibacterial activity against vancomycin-resistant Enterococcus faecalis clinical isolate 7079 after overnight incubation by two-fold serial dilution method; type: functional
Enterococcus [30] = assay: Antibacterial activity against vancomycin-resistant Enterococcus ATCC 51299 after 18 to 20 hrs by checkerboard titration method in presence of linezolid; type: functional
Enterococcus [31] = assay: Bactericidal activity against […] after 24 hrs by two-fold serial dilution method; type: functional; conditions: ATCC 29212, 24 h
Enterococcus [32] = assay: Antibacterial activity against vancomycin-resistant Enterococcus ATCC 29212 after overnight incubation by two-fold serial dilution method; type: functional
Enterococcus [33] = assay: Antibacterial activity against Enterococcus infected in Wistar albino rat assessed as reduction in cell count at 2 times MIC, iv after 1 hr relative to control; type: functional; parameters: scale not given: the % may be the effect or the level left
Outline: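 Female Wistar albino rats, 40−45 days old, 125−150 g, 5 groups of 3. Enterococci were grown to log phase in MH broth, centrifuged at 1000g for 15 min, and diluted in PBS to 4 × 10^6 CFU/mL. Rats were inoculated i.v. and treated i.v. 1 h later with 12.5, 25 or 37.5 mg/kg peptide, PBS vehicle, or linezolid 25 mg/kg. Tail-vein blood taken 1 h post-treatment was plated on blood agar, incubated overnight at 37 °C, and colonies counted.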

Enterococcus faecium [34] = assay: Antibacterial activity against vancomycin-resistant Enterococcus faecium clinical isolate 5484 after overnight incubation by two-fold serial dilution method; type: functional
Enterococcus faecium [35] = assay: Bactericidal activity against vancomycin-resistant Enterococcus faecium clinical isolate 12875 after 24 hrs by two-fold serial dilution method; type: functional; conditions: isolate 12875, 24 h
Enterococcus faecium [36] = assay: Bactericidal activity against vancomycin-resistant Enterococcus faecium clinical isolate 3864 after 24 hrs by two-fold serial dilution method; type: functional; conditions: isolate 3864, 24 h
Enterococcus faecium [37] = assay: Bactericidal activity against vancomycin-resistant Enterococcus faecium clinical isolate 5396 after 24 hrs by two-fold serial dilution method; type: functional; conditions: isolate 5396, 24 h
Enterococcus faecium [38] = assay: Bactericidal activity against vancomycin-resistant Enterococcus faecium clinical isolate 5484 after 24 hrs by two-fold serial dilution method; type: functional; conditions: isolate 5484, 24 h
Enterococcus faecium [39] = assay: Antibacterial activity against vancomycin-resistant Enterococcus faecium clinical isolate 27/16917 after overnight incubation by two-fold serial dilution method; type: functional; conditions: isolate 27/1691
Enterococcus faecalis [40] = assay: Antibacterial activity against vancomycin-resistant Enterococcus faecalis clinical isolate 5648 after overnight incubation by two-fold serial dilution method; type: functional
Enterococcus faecium [41] = assay: Bactericidal activity against vancomycin-resistant Enterococcus faecium clinical isolate 13246 after 24 hrs by two-fold serial dilution method; type: functional; conditions: isolate 13246, 24 h
Enterococcus faecium [42] = assay: Antibacterial activity against vancomycin-resistant Enterococcus faecium clinical isolate 27/221 after overnight incubation by two-fold serial dilution method; type: functional

H-RWRLLLLKKH-OH
25 µg/mL: MBC (Enterococcus faecalis [1]) | MBC (Enterococcus faecium [2]) | MBC (Enterococcus faecium [3]) | MBC (Enterococcus faecium [4]) | MBC (Enterococcus faecium [10]) | MBC (Enterococcus faecium [11]) | MBC (Enterococcus faecium [19]) | MBC (Enterococcus faecium [20]) | MBC (Enterococcus faecalis [22]) | MBC (Enterococcus faecalis [24]) | MBC (Enterococcus faecium [25]) | MBC (Enterococcus faecalis [26]) | MBC (Enterococcus faecium [27]) | MBC (Enterococcus faecium [28]) | MBC (Enterococcus [31]) | MIC (Enterococcus [32]) | MBC (Enterococcus faecium [35]) | MBC (Enterococcus faecium [36]) | MBC (Enterococcus faecium [37]) | MBC (Enterococcus faecium [38]) | MBC (Enterococcus faecium [41])
0.06: fractional inhibitory concentration index (FICI) (Enterococcus [13])
< 5%: hemolysis at 1 h, 5 times MIC [5]
12.5 µg/mL: MIC (Enterococcus faecium [6]) | MIC (Enterococcus faecium [8]) | MIC (Enterococcus faecalis [9]) | MIC (Enterococcus faecium [12]) | MIC (Enterococcus faecium [14]) | MIC (Enterococcus faecalis [16]) | MIC (Enterococcus faecalis [17]) | MIC (Enterococcus faecium [21]) | MIC (Enterococcus faecium [23]) | MIC (Enterococcus faecalis [29]) | MIC (Enterococcus faecium [34]) | MIC (Enterococcus faecium [39]) | MIC (Enterococcus faecalis [40]) | MIC (Enterococcus faecium [42])
2.1: fractional inhibitory concentration index (FICI) (Enterococcus [30])
6.25 µg/mL: MIC (Enterococcus faecium [7])
0.25: fractional inhibitory concentration index (FICI) (Enterococcus [15])
Non-toxic: Activity (Rattus norvegicus) | Activity [18]
76%: Activity (Enterococcus [33])
